Assay outcomes: PubChem BioAssay, several laboratories
In the library only some 1.6% were active in any assay of this set; here they are far more common.
p47phox inh = inhibitors of human p47phox binding; inhibition, % at 24.7 µM; 220,000 compounds, 0.53% hits; AID 1274; p47phox/p22phox peptide binding, fluorescence polarization, 2 h; P14598;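 active = inhibition above about 30%, limit read from the data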;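 note: 0% = p47phox with labelled peptide and 100% = labelled peptide alone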
p97 inhibitor = blocks human p97 ATPase activity. P55072. recombinant p97 ATPase, Kinase-Glo ATP luminescence, 3 h. inhibition, % at 8 µM. 220,000 compounds, 0.42% hits. AID 1481;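 note: 0% = DMSO vehicle and 100% = wells lacking enzyme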
Target sequence (P55072 whole entry, looked up): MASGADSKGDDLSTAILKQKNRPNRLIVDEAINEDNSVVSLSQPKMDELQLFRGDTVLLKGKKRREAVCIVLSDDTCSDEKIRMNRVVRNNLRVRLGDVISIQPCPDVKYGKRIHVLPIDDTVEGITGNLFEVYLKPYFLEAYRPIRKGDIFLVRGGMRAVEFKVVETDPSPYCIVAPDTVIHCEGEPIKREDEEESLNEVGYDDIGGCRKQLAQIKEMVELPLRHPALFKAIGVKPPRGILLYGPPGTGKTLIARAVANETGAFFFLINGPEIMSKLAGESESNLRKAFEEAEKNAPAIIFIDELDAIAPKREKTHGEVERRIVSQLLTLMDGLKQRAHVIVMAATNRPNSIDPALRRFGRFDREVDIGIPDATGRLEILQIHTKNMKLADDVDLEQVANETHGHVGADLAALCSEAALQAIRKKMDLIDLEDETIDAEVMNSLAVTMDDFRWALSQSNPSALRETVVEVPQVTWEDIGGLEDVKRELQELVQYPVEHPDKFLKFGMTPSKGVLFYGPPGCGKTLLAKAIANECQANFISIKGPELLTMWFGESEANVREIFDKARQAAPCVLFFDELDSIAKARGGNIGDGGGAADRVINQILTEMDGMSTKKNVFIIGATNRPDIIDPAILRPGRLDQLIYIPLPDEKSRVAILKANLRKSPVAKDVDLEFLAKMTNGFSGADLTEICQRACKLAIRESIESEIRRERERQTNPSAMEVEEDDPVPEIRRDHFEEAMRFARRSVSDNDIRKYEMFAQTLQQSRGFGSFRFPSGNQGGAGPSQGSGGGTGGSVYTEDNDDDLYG
UBC9 SUMO inh = SUMOylation inhibition; HTRF SUMOylation assay, SAE1/SAE2 + UBC9, in vitro; inhibition, % at 35 µM; 290,000 compounds, 0.36% hits; AID 2006; in the data active = inhibition above about 50%, passing the limit was not always enough
14-3-3 Bad inh = disrupts binding of bovine 14-3-3 zeta to phospho-Bad peptide. P63103. 220,000 compounds, 0.71% hits. inhibition, % at 21.7 µM. TR-FRET 14-3-3zeta/Dy647-pBad peptide displacement, 1 h;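 active = inhibition above about 70%, limit read from the data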;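 note: 0% = full 14-3-3 plus peptide FRET controls and 100% = background without 14-3-3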
TbMetRS inhib = blocks T. brucei methionyl-tRNA synthetase activity. purified T. brucei MetRS, ATP depletion, Kinase-Glo luminescence. inhibition, % at 11.9 µM. 360,000 compounds, 0.4% hits. AID 624268;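 active = inhibition above a per-plate cutoff of the control wells' mean inhibition plus 3 SD, cut at about 5.5% in these data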;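 note: 0% = DMSO wells median and 100% = median of wells with control inhibitor compound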
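Material: T. brucei methionyl-tRNA synthetase, purified; reagent: substrates ATP, L-methionine and bulk Escherichia coli tRNA; dosing: 11.9 µM single point; timing: 15 min plus 2 h at 25 °C; detection: luminescence of leftover ATP; evaluation: % inhibition; control set: DMSO-only wells as low control; replicates: singlicate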
eIF4E-4G inh = blocks eIF4E binding to eIF4G; inhibition, % at 21.7 µM; 220,000 compounds, 0.37% hits; TR-FRET eIF4E-eIF4GI(517-606) binding, 2 h; AID 782; P63073+Q04637;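 active = inhibition above about 30%, limit read from the data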;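 note: 0% = full FRET control wells and 100% = background wells lacking eIF4GI fragment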
p97 inh conf = human p97 ATPase inhibition, confirmation; shares compounds with p97 inhibitor; recombinant p97 ATPase, Kinase-Glo ATP luminescence; inhibition, % at 8 µM; 760 compounds, 44% hits; AID 1517;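 active = percent inhibition of p97 ATPase above a set limit, the primary screen's mean plus 3 SD, cut at about 15% in these data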;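 note: 0% = DMSO wells and 100% = wells lacking p97 protein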
TbMetRS confirm = confirmation of Trypanosoma brucei MetRS inhibitors | shares compounds with TbMetRS inhib | T. brucei MetRS enzyme, luminescence (ATP depletion) | inhibition, % at 11.9 µM | 1,400 compounds, 93% hits | AID 624412; in the data active = inhibition above about 7%
Jurkat tox = kills Jurkat cells in T. brucei MetRS counterscreen. 1,400 compounds, 12% hits. inhibition, % at 8.3 µM. Jurkat cells viability, ATP luminescence. shares compounds with TbMetRS inhib. AID 624413;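 note: 0% = vehicle and 100% = reference inhibitor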
Tb MetRS inh FP = inhibits T. brucei methionyl tRNA synthetase in orthogonal FP test; shares compounds with TbMetRS inhib; purified T. brucei MetRS, fluorescence polarization; inhibition, % at 11.9 µM; 1,400 compounds, 44% hits; in the data active = inhibition above about 17%;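 note: 0% = vehicle wells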
The depositor's hits bear a star. Cut-off read from the data, not from the text of the source, unless noted: active = inhibition above about 15%; inactive = the rest.

Screening Cc1ccc2nc3c(cc2c1)CC1(C(=O)N(C)C(=O)N(C)C1=O)C1CCCCN31 (stereo not drawn) returned p47phox inh -2.6, p97 inhibitor 5.6, UBC9 SUMO inh 22.8, 14-3-3 Bad inh 5.8, TbMetRS inhib 0.8 and eIF4E-4G inh 4.0.
Screening COc1ccc(Cn2c(N)c(C(=O)NCc3ccco3)c3nc4ccccc4nc32)cc1OC returned p97 inhibitor 32.0*, UBC9 SUMO inh 99.9*, TbMetRS inhib 8.0*, p97 inh conf 6.8, TbMetRS confirm 5.3, Jurkat tox 14.4 and Tb MetRS inh FP 11.4.
`O=C1C(=O)c2ccccc2-c2ccccc21` gave p47phox inh -3.3, p97 inhibitor 31.9*, UBC9 SUMO inh 100.2*, 14-3-3 Bad inh -3.3, TbMetRS inhib 38.2*, eIF4E-4G inh -0.6 and p97 inh conf 38.0*.
Screening CN1C(=O)C(=Cc2ccc(N3CCOCC3)o2)C(=O)N(C)C1=S returned p47phox inh -226.4, p97 inhibitor 19.1*, UBC9 SUMO inh 1.4, 14-3-3 Bad inh -7.2, TbMetRS inhib 0.2, eIF4E-4G inh 3.2 and p97 inh conf -1.5.
Screening Nc1c(C(=O)NC2CCCC2)c2nc3ccccc3nc2n1CC1CCCO1 (stereo not drawn) returned p47phox inh -48.0, p97 inhibitor -3.1, UBC9 SUMO inh 101.7, 14-3-3 Bad inh 0.2, TbMetRS inhib 7.5*, eIF4E-4G inh 2.4, TbMetRS confirm 4.9, Jurkat tox -1.4 and Tb MetRS inh FP 5.2.
`O=C1C(=O)c2cccc3cccc1c23` gave p47phox inh -3.1, p97 inhibitor 11.4, UBC9 SUMO inh 21.4, 14-3-3 Bad inh 12.1, TbMetRS inhib 0.1 and eIF4E-4G inh 2.7.
Cc1nc2ccccn2c1P(=S)(c1ccccc1)c1ccccc1 was read as TbMetRS inhib -1.4.
`Oc1ccccc1-[n+]1c(-c2ccccc2)cc(-c2ccccc2)cc1-c1ccccc1` gave TbMetRS inhib -0.1.
`Cc1ncoc1C(=O)NCC1=C(c2ccc3ccccc3c2)C[C@@H]2CC[C@H]1N2Cc1ccco1` gave TbMetRS inhib -0.6.
Nc1ccccc1-[n+]1c(-c2ccccc2)cc(-c2ccccc2)cc1-c1ccccc1 was read as p47phox inh 0.5, p97 inhibitor 15.7*, UBC9 SUMO inh 9.1, 14-3-3 Bad inh -0.3, TbMetRS inhib 0.0, eIF4E-4G inh 9.4 and p97 inh conf 10.4.
Cc1nc2c(=O)n(C)c(=O)nc-2n(C)n1 was read as p47phox inh 0.2, p97 inhibitor 31.0*, UBC9 SUMO inh 103.0*, 14-3-3 Bad inh -9.7, TbMetRS inhib 30.4*, eIF4E-4G inh 2.3, p97 inh conf 38.3*, TbMetRS confirm 21.6*, Jurkat tox 91.4* and Tb MetRS inh FP 12.1.
Screening O=C1NCN(c2ccccc2)C12CCN(C(c1cccc3ccccc13)c1nnnn1C1CCCCC1)CC2 (stereo not drawn) returned TbMetRS inhib -0.6.
COc1cccc(C)c1NC1=NCCO1 was read as TbMetRS inhib -0.1.
`COc1cccc(C(c2nnnn2C(C)(C)C)N2CCC3(CC2)C(=O)NCN3c2ccccc2)c1OC` (stereo not drawn) gave TbMetRS inhib 1.0.
For CCOC(=O)c1c(NS(=O)(=O)c2ccccc2)n(CCCOC)c2nc3ccccc3nc12 the results were p47phox inh -10.0, p97 inhibitor 45.0*, UBC9 SUMO inh 100.0*, 14-3-3 Bad inh 6.3, TbMetRS inhib 13.6*, eIF4E-4G inh 9.7, p97 inh conf 17.0*, TbMetRS confirm 5.4, Jurkat tox 9.5 and Tb MetRS inh FP 3.2.
